Measurements as given in ChEMBL document CHEMBL5724801, “EUbOPEN Chemogenomics Library - Multiplex” (2024).
“And” between values parts separate entries of the source, which are not always exact repeats. Equal entries are not always repeated.

Experiments:
U2OS = test: Multiplex assay against U2OS; format: toxicity, cell-based; details: human
Outline: (§1)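 Cells stained live at seeding with Hoechst33342, BioTracker Green Microtubule Cytoskeleton Dye, MitoTracker Red and Annexin V Alexa Fluor 680 were imaged on a CQ1 microscope at 37°C and 5% CO2 after compound addition. Their classification by CellPathfinder machine-learning gating ran from Hoechst high-intensity objects versus normal cells, to healthy, pyknosed or fragmented nuclei among normal cells, to mitotic or apoptotic among pyknosed cells. Tubulin, mitochondrial-mass and membrane-permeability phenotypes are per cents of healthy-nucleus cells.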

HEK-293T = test: Multiplex assay against HEK293T; format: toxicity, cell-based; details: human; outline: as §1
[1] = 24 h, 1 µM, compound concentration 1 uM
[2] = 24 h, 10 µM, compound concentration 10 uM
[3] = 48 h, 1 µM, compound concentration 1 uM
[4] = 48 h, 10 µM, compound concentration 10 uM
[5] = 12 h, 1 µM, compound concentration 1 uM
[6] = 12 h, 10 µM, compound concentration 10 uM

O=C(Nc1ccccc1Cl)c1cnc2ccc(C3CCNCC3)cn12.O=C(O)C(=O)O
Population Tubulin-Different-Phenotype (%) (U2OS; [1]): 0.59% and 1.56% | Total Cell Count (U2OS; [1]): 616 and 229 | Population Apoptotic (%) (U2OS; [2]): 50% and 42.31% | Population Fragmented Nuclei (%) (U2OS; [2]): 3.44% and 5.18% | Population Healthy Nuclei (%) (U2OS; [2]): 75.51% and 63.75% | Population Hoechst High Intensity Objects (%) (U2OS; [2]): 0.2% and 0.4% | Population Membrane Permeable-Phenotype (%) (U2OS; [2]): 2.14% and 8.12% | Population Mitochondria Different-Phenotype (%) (U2OS; [2]): 0.8% and 10.62% | Population Mitotic Cells (%) (U2OS; [2]): 50% and 57.69% | Population Normal (%) (U2OS; [2]): 99.8% and 99.6% | Population Pyknosed Nuclei (%) (U2OS; [2]): 21.05% and 31.08% | Population Tubulin-Different-Phenotype (%) (U2OS; [2]): 4.02% and 2.5% | Total Cell Count (U2OS; [2]): 495 and 252 | Population Apoptotic (%) (U2OS; [3]): 50.86% and 56.25% | Population Fragmented Nuclei (%) (U2OS; [3]): 4.49% and 3.81% | Population Healthy Nuclei (%) (U2OS; [3]): 84.2% and 83.11% | Population Hoechst High Intensity Objects (%) (U2OS; [3]): 0% and 0.27% | Population Membrane Permeable-Phenotype (%) (U2OS; [3]): 2.09% and 5.57% | Population Mitochondria Different-Phenotype (%) (U2OS; [3]): 0% and 0.98% | Population Mitotic Cells (%) (U2OS; [3]): 49.14% and 43.75% | Population Normal (%) (U2OS; [3]): 100% and 99.73% | Population Pyknosed Nuclei (%) (U2OS; [3]): 11.32% and 13.08% | Population Tubulin-Different-Phenotype (%) (U2OS; [3]): 0.93% and 2.3% | Total Cell Count (U2OS; [3]): 1025 and 368 | Population Apoptotic (%) (U2OS; [4]): 54.92% and 58.04% | Population Fragmented Nuclei (%) (U2OS; [4]): 4.59% and 4.38% | Population Healthy Nuclei (%) (U2OS; [4]): 68.57% and 60.62% | Population Hoechst High Intensity Objects (%) (U2OS; [4]): 0.96% and 0% | Population Membrane Permeable-Phenotype (%) (U2OS; [4]): 5.07% and 11.34% | Population Mitochondria Different-Phenotype (%) (U2OS; [4]): 0.81% and 4.64% | Population Mitotic Cells (%) (U2OS; [4]): 45.08% and 41.96% | Population Normal (%) (U2OS; [4]): 99.04% and 100% | Population Pyknosed Nuclei (%) (U2OS; [4]): 26.84% and 35% | Population Tubulin-Different-Phenotype (%) (U2OS; [4]): 3.45% and 9.28% | Total Cell Count (U2OS; [4]): 726 and 320 | Population Apoptotic (%) (HEK-293T; [5]): 13.38% and 9.73% | Population Fragmented Nuclei (%) (HEK-293T; [5]): 1.98% and 9.79% | Population Hoechst High Intensity Objects (%) (HEK-293T; [5]): 0.39% and 0% | Population Membrane Permeable-Phenotype (%) (HEK-293T; [5]): 1.89% and 0% | Population Mitotic Cells (%) (HEK-293T; [5]): 86.62% and 90.27% | Population Normal (%) (HEK-293T; [5]): 99.61% and 100% | Population Pyknosed Nuclei (%) (HEK-293T; [5]): 56.13% and 79.02% | Population Tubulin-Different-Phenotype (%) (HEK-293T; [5]): 20.75% and 18.75% | Total Cell Count (HEK-293T; [5]): 254 and 143 | Population Apoptotic (%) (HEK-293T; [6]): 16.08% and 15.91% | Population Fragmented Nuclei (%) (HEK-293T; [6]): 4.31% and 3.38% | Population Hoechst High Intensity Objects (%) (HEK-293T; [6]): 0.48% and 0% | Population Membrane Permeable-Phenotype (%) (HEK-293T; [6]): 1.75% and 0% | Population Mitochondria Different-Phenotype (%) (HEK-293T; [6]): 66.67% and 72.73% | Population Mitotic Cells (%) (HEK-293T; [6]): 83.92% and 84.09% | Population Normal (%) (HEK-293T; [6]): 99.52% and 100% | Population Pyknosed Nuclei (%) (HEK-293T; [6]): 68.42% and 89.19% | Population Tubulin-Different-Phenotype (%) (HEK-293T; [6]): 52.63% and 54.55% | Total Cell Count (HEK-293T; [6]): 210 and 148 | Population Apoptotic (%) (HEK-293T; [1]): 19.23% and 23.68% | Population Fragmented Nuclei (%) (HEK-293T; [1]): 1.95% and 4.9% | Population Hoechst High Intensity Objects (%) (HEK-293T; [1]): 0.97% and 0% | Population Membrane Permeable-Phenotype (%) (HEK-293T; [1]): 0.74% and 4.55% | Population Mitochondria Different-Phenotype (%) (HEK-293T; [1]): 37.5% and 22.73% | Population Mitotic Cells (%) (HEK-293T; [1]): 80.77% and 76.32% | Population Normal (%) (HEK-293T; [1]): 99.03% and 100% | Population Pyknosed Nuclei (%) (HEK-293T; [1]): 31.71% and 79.72% | Population Tubulin-Different-Phenotype (%) (HEK-293T; [1]): 31.25% and 22.73% | Total Cell Count (HEK-293T; [1]): 414 and 143 | Population Apoptotic (%) (HEK-293T; [2]): 34.45% and 29.91% | Population Fragmented Nuclei (%) (HEK-293T; [2]): 4.76% and 4% | Population Healthy Nuclei (%) (HEK-293T; [2]): 43.72% and 18% | Population Hoechst High Intensity Objects (%) (HEK-293T; [2]): 0% | Population Membrane Permeable-Phenotype (%) (HEK-293T; [2]): 0.99% and 3.7% | Population Mitochondria Different-Phenotype (%) (HEK-293T; [2]): 74.26% and 51.85% | Population Mitotic Cells (%) (HEK-293T; [2]): 65.55% and 70.09% | Population Normal (%) (HEK-293T; [2]): 100% | Population Pyknosed Nuclei (%) (HEK-293T; [2]): 51.52% and 78% | Population Tubulin-Different-Phenotype (%) (HEK-293T; [2]): 81.19% and 40.74% | Total Cell Count (HEK-293T; [2]): 231 and 150 | Population Apoptotic (%) (HEK-293T; [3]): 9.3% and 24.49% | Population Fragmented Nuclei (%) (HEK-293T; [3]): 3.3% and 6.21% | Population Healthy Nuclei (%) (HEK-293T; [3]): 83.82% and 32.92% | Population Hoechst High Intensity Objects (%) (HEK-293T; [3]): 0.1% and 0% | Population Membrane Permeable-Phenotype (%) (HEK-293T; [3]): 2.62% and 1.89% | Population Mitochondria Different-Phenotype (%) (HEK-293T; [3]): 28.13% and 43.4% | Population Mitotic Cells (%) (HEK-293T; [3]): 90.7% and 75.51% | Population Normal (%) (HEK-293T; [3]): 99.9% and 100% | Population Apoptotic (%) (HEK-293T; [4]): 20% and 23.23% | Population Fragmented Nuclei (%) (HEK-293T; [4]): 3.53% and 4.03% | Population Healthy Nuclei (%) (HEK-293T; [4]): 73.65% and 29.53% | Population Hoechst High Intensity Objects (%) (HEK-293T; [4]): 0.21% and 0% | Population Membrane Permeable-Phenotype (%) (HEK-293T; [4]): 1.97% and 0% | Population Mitochondria Different-Phenotype (%) (HEK-293T; [4]): 64.51% and 56.82% | Population Mitotic Cells (%) (HEK-293T; [4]): 80% and 76.77% | Population Normal (%) (HEK-293T; [4]): 99.79% and 100% | Population Pyknosed Nuclei (%) (HEK-293T; [4]): 22.82% and 66.44% | Population Tubulin-Different-Phenotype (%) (HEK-293T; [4]): 33.24% and 81.82%
